Test results as given in ChEMBL document CHEMBL1795289, “5-alk(en)ylresorcinols as the major active components in wheat bran inhibit human colon cancer cell growth” (Bioorg Med Chem, 2011).
In brackets after ≈: the same amount, converted by molar mass.

Columns and labels:
Assay type in all cases: functional, cell-based
HT-29 = test: Growth inhibition of human HT-29 cells after 48 hrs by MTT assay; conditions: HT-29, 48 h
In short: (§1)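 Cells seeded at 5000/well and left 24 h at 37 °C to attach. Samples in DMSO diluted into McCoy's 5A with 10% FBS, penicillin/streptomycin, amphotericin B and glutamine at 5, 10, 25, 37 and 50 µg/mL, 48 h, 37 °C. MTT 2.41 mmol/L for 3 h, formazan dissolved in DMSO, absorbance 595 nm. Reported as % cell growth, n = 8; IC50 by curve fitting.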

HCT-116 = test: Growth inhibition of human HCT116 cells after 48 hrs by MTT assay; conditions: HCT-116, 48 h; in short: as §1
BT-20 = test: Growth inhibition of human BT20 cells
FM3A = test: Growth inhibition of mouse FM3A cells
HeLa = test: Growth inhibition of human HeLa cells

SMILES	IC50 (HT-29)	IC50 (HCT-116)	IC50 (BT-20)	IC50 (FM3A)	IC50 (HeLa)
CCCC/C=C\CCCCCCCCCCCc1cc(O)cc(O)c1	35.6 µg/mL (≈ 103 µM)	20 µg/mL (≈ 57.8 µM)	–	–	–
CCCCCCCCCCCCCCCCCCCc1cc(O)cc(O)c1	> 50 µg/mL	36.2 µg/mL (≈ 96.1 µM)	–	–	–
CCCC/C=C\CCCCCCCCCCCCCc1cc(O)cc(O)c1	–	17.6 µg/mL (≈ 47.1 µM)	–	–	–
CCCCCC/C=C\CCCCCCCCCCCc1cc(O)cc(O)c1	30.4 µg/mL (≈ 81.2 µM)	11.6 µg/mL (≈ 30.9 µM)	–	–	–
CCCCC/C=C\C/C=C\CCCCCCCCCc1cc(O)cc(O)c1	48.3 µg/mL (≈ 130 µM)	27.1 µg/mL (≈ 72.6 µM)	–	–	–
CC/C=C\C/C=C\C/C=C\CCCCCCCCCc1cc(O)cc(O)c1	39.5 µg/mL (≈ 107 µM)	20 µg/mL (≈ 54.1 µM)	–	–	–
CCCCCCCCCCCCCCCCCCCCCc1cc(O)cc(O)c1	> 50 µg/mL	> 50 µg/mL	–	–	–
CCCC/C=C\CCCCCCCCCCCCCCCc1cc(O)cc(O)c1	46.9 µg/mL (≈ 116 µM)	22.3 µg/mL (≈ 55.3 µM)	–	–	–
CCCCCCCCCCCCCCCCCCCC(=O)Cc1cc(O)cc(O)c1	–	16.6 µg/mL (≈ 39.7 µM)	–	–	–
CCCCCCCCCCCCCCCCCCCCCCCc1cc(O)cc(O)c1	> 50 µg/mL	> 50 µg/mL	–	–	–
CCCCCCCCCCCCCCCCCCCCCC(=O)Cc1cc(O)cc(O)c1	–	> 50 µg/mL	–	–	–
CCCCCCCCCCCCCCCCCCCCCCCCCc1cc(O)cc(O)c1	> 50 µg/mL	> 50 µg/mL	–	–	–
CCCCCCCCCCCCCCCCCc1cc(O)cc(O)c1	31.1 µg/mL (≈ 89.4 µM)	18.9 µg/mL (≈ 54.3 µM)	–	–	–
CCCCCCCCCCCCCCCc1cc(O)cc(O)c1 [CARDOL]	–	–	6.25 µg/mL (≈ 19.5 µM)	2.8 µM	4.02 µg/mL (≈ 12.5 µM)
